E-selectin induc – E-selectin induction on HUVECs; P16581; HUVEC E-selectin immunofluorescence imaging; normalized: neutral wells 0, TNF-alpha wells 100; activation, % at 7.58 µM; hit rate 0.37% among 260,000; AID 686992;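 active = mean E-selectin-positive cell signal at least 10% of the positive control, reached in at least 60% of replicates, without over 20% cell loss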
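Material: HUVEC primary endothelial cells; Amount: 3,000 cells per well; Dosing: single concentration; Medium: EGM-2 growth medium on 0.1% gelatin-coated wells; Read-out basis: percent E-selectin-positive cells; Signal: immunofluorescence imaging; Control set: TNF-alpha, DMSO.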
MLL AF4-AF9 inh – inhibitors of human MLL-AF4/AF9 interaction; AlphaScreen, biotin-AF4 peptide binding to FLAG-AF9; inhibition, % at 10 µM; hit rate 0.47% among 350,000;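 active = every replicate reaching a set inhibition limit, whatever the replicate mean, cut at about 25% in these data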;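 note: 0% = plate neutral control median and 100% = total signal loss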
Target sequence (P42568 whole entry, looked up): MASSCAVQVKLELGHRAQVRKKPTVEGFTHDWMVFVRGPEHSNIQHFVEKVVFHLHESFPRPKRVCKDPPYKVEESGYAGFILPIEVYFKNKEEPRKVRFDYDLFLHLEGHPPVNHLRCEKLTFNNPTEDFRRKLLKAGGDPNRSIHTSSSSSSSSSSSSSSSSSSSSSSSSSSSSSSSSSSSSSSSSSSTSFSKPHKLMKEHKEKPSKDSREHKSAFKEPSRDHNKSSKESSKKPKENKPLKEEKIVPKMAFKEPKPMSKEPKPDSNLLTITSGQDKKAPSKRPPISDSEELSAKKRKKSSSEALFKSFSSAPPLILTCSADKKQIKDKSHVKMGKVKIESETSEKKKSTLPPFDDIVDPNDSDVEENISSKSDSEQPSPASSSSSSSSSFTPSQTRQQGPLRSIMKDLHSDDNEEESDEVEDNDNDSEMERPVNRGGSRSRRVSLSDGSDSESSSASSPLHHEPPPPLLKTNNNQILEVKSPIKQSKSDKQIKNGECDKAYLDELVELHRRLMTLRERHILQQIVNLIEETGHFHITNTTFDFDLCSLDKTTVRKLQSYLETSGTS
GSIS activator – GLuc luminescence reporter in INS-1E cells, primary screen for activators of glucose-dependent secretion of insulin; INS-1E GLuc reporter insulin secretion, 2-3 h; activation, % at 16.6 µM; hit rate 0.61% among 370,000; AID 743287;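 active = lowest replicate activation of at least 40%, so every replicate reaches that level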;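 note: 0% = median of neutral control wells and 100% = median of IBMX positive control wells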
rRNA inh HTS – inhibits bacterial ribosomal RNA function over humanized ribosomes; AID 720706; E. coli WT GFP vs humanized-ribosome RFP mutants, fluorescence, 24 h; stronger effect = lower value; DMSO median 0, no signal -100; GFP signal change (wild-type ribosome), % (test concentration not listed); hit rate 1.6% among 350,000;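 active = significant combined selectivity score with lowered wild-type GFP, culture density cut under 30%, mutant RFP and density less affected; inactive = any of these conditions unmet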
RAD54 branch – RAD54 (human) branch migration inhibition; RAD54 Holliday junction branch migration, FAM/BHQ fluorescence; inhibition, % at 10.4 µM; hit rate 0.14% among 360,000; AID 602329;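 active = mean normalized replicate activity at least 40 and at least half of replicates scoring 40 or more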;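 note: 0% = median of neutral control wells and 100% = median of positive control wells; inhibitors cause a drop in the FAM fluorescence signal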
RAD52 anneal inh – blocks human RAD52 DNA annealing; P43351; recombinant RAD52 DNA annealing, FRET fluorescence; inhibition, % at 18.7 µM; hit rate 0.46% among 360,000;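 active = every replicate showing at least 50% inhibition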
* hit, by the source's call; / = no result shown; ! = not active in a repeat. In the library only some 2.6% were active in any assay of this set; here they are far more common.

SMILES	E-selectin induc	MLL AF4-AF9 inh	GSIS activator	rRNA inh HTS	RAD54 branch	RAD52 anneal inh
CO/N=C/C(C#N)=C/c1ccc(OC)c(OC)c1	/	7.0	59.6*	-21.4	/	-8.0
CCCCn1c(NCc2ccncc2)nc2ccccc21	/	-4.1	1.7	-6.7	11.3	-18.9
O=C(C1CC1)N1CC2(C1)[C@H](c1ccccc1)[C@H](CO)N2CC1CCCC1	-0.1	2.3	-8.3	-6.6	/	-6.2
CCCC(=O)Nc1ccc2c(c1)OC[C@@H](C)N(Cc1nccs1)C[C@@H](C)[C@H](OC)CN(C)C2=O	-0.3	-2.1	-4.3	0.2	0.3	-1.6
COc1ccc(CCNCc2cc(C)n(-c3ccc(OC)cc3)c2C)cc1	/	39.4*	-19.4	-17.9	-0.5	25.4
Cc1nc(-c2ccc(NC(=O)c3ccccc3C)cc2)cs1	-3.4	-1.5	-4.5	-27.2*	1.9	-1.5
COc1ccccc1S(=O)(=O)N(C)C[C@H]1Oc2cc(Br)ccc2S(=O)(=O)N([C@H](C)CO)C[C@H]1C	2.8	2.1	-32.4	-34.0*!	5.6	-3.6
O=C(NC(=S)Nc1ccc(Br)cn1)c1cncc(Br)c1	/	/	/	/	-1.9	/
O=C(Nc1ccc(Nc2ccccc2)cc1)c1ccc(Cl)cc1[N+](=O)[O-]	/	/	-9.9	-27.4*	-1.1	-6.5
COc1cccc(S(=O)(=O)N2C[C@H](O)COC[C@H]3O[C@H](CC(=O)Nc4ccccc4)CC[C@@H]32)c1	0.0	-2.4	4.6	0.0	1.5	-6.2
Cc1cc(C(=O)Nc2cccc3c2O[C@H](CN(C)S(C)(=O)=O)[C@H](C)CN([C@@H](C)CO)C3=O)n(C)n1	/	-0.7	-4.1	-1.5	3.9	14.0
COc1cc2sc3ccc(C#Cc4ccc(N)cc4)cc3c(=O)c2cc1OC	1.4	/	58.2*	/	3.6	/
C[C@@H]1CN([C@H](C)CO)C(=O)c2cc(-c3ccc(C#N)cc3)cnc2O[C@@H]1CN(C)C(=O)c1ccccc1	0.5	-1.8	23.2	1.1	-14.3	-0.4
COc1ccc(NC(=O)N2[C@@H]3CNC[C@H]2C3c2ccc(-c3ccc(F)cc3)cc2)cc1 (some centres undefined)	0.0	4.2	-3.8	-48.5	/	56.7*
Cc1nc2sc(C(c3ccco3)N3CCN(c4ccccc4)CC3)c(O)n2n1 (centres undefined)	0.3	1.1	/	12.3	-14.2	-9.8
COc1ccc(S(=O)(=O)N2CCC(O)(c3ccc(Cl)cc3)CC2)cc1OC	0.9	-0.8	-5.7	-23.6*	/	-4.0
Cc1ccc(-c2ccc([C@@H]3[C@@H](CO)N4CCCCN(S(=O)(=O)c5cccc(C)c5)C[C@H]34)cc2)cc1	/	-0.1	/	/	5.7	52.7*
O=C(Nc1ccc(N2CCN(C(=O)c3ccccc3)CC2)c(Cl)c1)c1ccc(Br)o1	/	-0.3	-0.2	-22.6*	/	-7.8
O=C(NCC1OCCc2ccccc21)c1ccc(NC(=O)c2ccc(Cl)cc2)cc1 (centres undefined)	/	/	249.0*	/	1.1	/
COC(=O)[C@H](Cc1ccccc1)NC(=O)N1CCN(c2ccc(F)cc2)CC1	0.1	/	-3.0	-19.6*	0.1	-1.5
COc1ccc(S(=O)(=O)N(C)C[C@@H]2Oc3ccc(NC(=O)Nc4ccc5c(c4)OCO5)cc3CC(=O)N([C@@H](C)CO)C[C@@H]2C)cc1	-13.1	5.7	-2.8	2.8	34.5	-11.8
c1ccc(CSc2ncnc3sccc23)cc1	/	-2.5	19.4	-27.4*	-4.4	-11.9
COCC(=O)Nc1ccc2c(c1)C(=O)N(C)[C@H]1CC[C@@H](CC(=O)NCc3ccccc3Cl)O[C@@H]1CO2	0.0	/	0.5	0.1	-2.4	/
COc1ccccc1CN1[C@@H]2CN(C(=O)C3CC3)c3ccccc3[C@@H]2[C@@H]1CO	0.3	-0.3	1.0	-1.0	-6.3	4.1
O=C(/C=C/c1ccccc1)c1ccc2c(c1)OCO2	0.1	2.3	-25.1	-24.4*	-2.8	-22.9
SMILES	E-selectin induc	MLL AF4-AF9 inh	GSIS activator	rRNA inh HTS	RAD54 branch	RAD52 anneal inh
COc1cc2[nH]c(=S)nc(NCCc3ccc(C)cc3)c2cc1OC	/	3.0	-19.9	-26.4*	/	-14.1
CN1CCN(C(c2ccc(F)cc2)c2ccc3cccnc3c2O)CC1 (centres undefined)	/	/	/	/	-8.3	/
Cc1nc(SCc2ccccc2)c2ccsc2n1	1.2	-0.2	7.9	-30.4	/	1.0
CC(=O)c1ccc(OCC(=O)Nc2ccc(N3CCCCC3)cc2)cc1	0.3	25.6*	-1.8	2.2	2.2	1.3
O=C(Nc1ccc2c(c1)[C@@H]1C[C@H](CC(=O)N3CCCCC3)O[C@@H](CO)[C@@H]1O2)NC1CCCCC1	-0.1	-1.8	3.8	-1.2	/	2.5
CCOC(=O)Nc1ccc(C(=O)Oc2ccccc2)c(O)c1	/	-3.5	-3.4	-32.1*	-3.7	-8.1
Cc1cccc(N2C(=O)C(Cl)=C(N3CCOCC3)C2=O)c1	3.1	-5.4	4.0	-0.2	-5.8	13.8
COc1cccc(C(=O)Nc2ccc3c(c2)C(=O)N(C)C[C@H](OC)[C@H](C)CN(C(=O)C2CCCC2)[C@@H](C)CO3)c1	0.0	-7.6	-37.4	-2.9	5.1	25.2
CCCC(=O)Nc1ccc2c(c1)OC[C@H](C)N(C(=O)c1ccncc1)C[C@H](C)[C@@H](OC)CN(C)C2=O	0.0	-5.1	17.2	2.2	/	0.7
Cc1ccc(S(=O)(=O)Nc2ccc3c(c2)CC(=O)N([C@@H](C)CO)C[C@H](C)[C@H](CN(C)C(=O)Nc2cccc4ccccc24)O3)cc1	0.3	-3.1	-13.5	-0.6	-5.5	-0.7
CCC(=O)Nc1cc2nn(-c3ccc(OC)cc3)nc2cc1C	/	/	107.8*	/	-10.1	/
O=C(COc1ccc(Br)cc1)N/N=C1/SCC(=O)N1Cc1ccco1	-0.3	2.8	1.3	-23.4*	/	-13.3
COc1ccc(CC(=O)O/N=C(\N)c2ccccc2)cc1OC	0.2	-3.3	50.8*	-22.1*	-19.3	-16.1
CC=Cc1ccc2n(c1=O)C[C@@H]1[C@@H](CO)[C@H](C(=O)Nc3ccc(-c4ccccc4)cc3)N(C)[C@H]21 (mixture of isomers)	-0.1	7.5	-2.3	-2.1	-3.2	-16.5
O=C1O[C@@H](c2ccccc2)[C@@H](c2ccccc2)N2[C@@H](c3ccc(O)cc3)[C@]3(C(=O)Nc4ccccc43)[C@@H](C(=O)N3CCCCCCC3)[C@H]12	/	0.2	/	/	-2.5	57.5*
C[C@H](CO)N1C[C@H](C)[C@H](CN(C)C(=O)Cc2ccccc2)OCCCC[C@H](C)Oc2ccc(NC(=O)c3ccccc3)cc2C1=O	/	-3.4	-34.0	-1.4	12.8	15.7
Cc1noc(C)c1S(=O)(=O)Nc1ccc2c(c1)CC(=O)N([C@H](C)CO)C[C@H](C)[C@H](CN(C)C(=O)Nc1ccccc1)O2	-0.1	3.8	6.1	0.0	/	-2.2
N/C(=N/O)c1nc(N2CCCC2)nc(N2CCCC2)n1	/	9.5	76.5*	-0.8	1.7	-4.8

Screening data: PubChem BioAssay, Broad Institute
